Several values for one entry are separate records, joined by “and”; a condition that tells them apart may be missing. Identical values can stand only once. Values belong to the compound of their own block, whether it stands above or below them.
Legend:
[1] = Rate constants were calculated for the compound by linear regression analysis
Mus musculus [2] = assay: Body weight difference the relation of the test animal to control animal weight was calculated at the 30 mg/kg doses; assay type: functional
Outline: (§1)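 P388 leukemia ascitic fluid implanted intraperitoneally into CD2F1 mice. Dosing was intraperitoneal, starting 24 h after inoculation, once daily for five doses, as a suspension in saline and Tween 80 made fresh each day. Some compounds were given in Klucel (hydroxypropylcellulose) or in saline/Tween/alcohol instead. Acute toxicity was checked on day 5 and the study was evaluated on day 30.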

Mus musculus [3] = assay: Tumor cell population at the end of treatment relative to its size at the beginning of the treatment was calculated at the 15 mg/kg doses; assay type: functional; outline: as §1
P388 [4] = assay: Compound was tested for antitumor activity against P388 lymphocytic leukemia at the dose 7.5 mg/kg; assay type: functional, Mus musculus; outline: as §1
Mus musculus [5] = assay: Body weight difference the relation of the test animal to control animal weight was calculated at the 7.5 mg/kg doses; assay type: functional; outline: as §1
Mus musculus [6] = assay: Tumor cell population at the end of treatment relative to its size at the beginning of the treatment was calculated at the 7.5 mg/kg doses; assay type: functional; outline: as §1
P388 [7] = assay: Compound was tested for antitumor activity against P388 lymphocytic leukemia at the dose 15 mg/kg; assay type: functional, Mus musculus; outline: as §1
Mus musculus [8] = assay: Body weight difference the relation of the test animal to control animal weight was calculated at the 15 mg/kg doses; assay type: functional; outline: as §1
P388 [9] = assay: Compound was tested for antitumor activity against P388 lymphocytic leukemia at the dose 50 mg/kg; assay type: functional, Mus musculus; outline: as §1
Mus musculus [10] = assay: Body weight difference the relation of the test animal to control animal weight was calculated at the 100 mg/kg doses; assay type: functional; outline: as §1
Mus musculus [11] = assay: Tumor cell population at the end of treatment relative to its size at the beginning of the treatment was calculated at the 25 mg/kg doses; assay type: functional; outline: as §1
Mus musculus [12] = assay: Tumor cell population at the end of treatment relative to its size at the beginning of the treatment was calculated at the 12.5 mg/kg doses; assay type: functional; outline: as §1
Mus musculus [13] = assay: Body weight difference the relation of the test animal to control animal weight was calculated at the 25 mg/kg doses; assay type: functional; outline: as §1
Mus musculus [14] = assay: Body weight difference the relation of the test animal to control animal weight was calculated at the 12.5 mg/kg doses; assay type: functional; outline: as §1
Mus musculus [15] = assay: Tumor cell population at the end of treatment relative to its size at the beginning of the treatment was calculated at the 50 mg/kg doses; assay type: functional; outline: as §1
P388 [16] = assay: Compound was tested for antitumor activity against P388 lymphocytic leukemia at the dose 25 mg/kg; assay type: functional, Mus musculus; outline: as §1
P388 [17] = assay: Compound was tested for antitumor activity against P388 lymphocytic leukemia at the dose 12.5 mg/kg; assay type: functional, Mus musculus; outline: as §1
Mus musculus [18] = assay: Body weight difference the relation of the test animal to control animal weight was calculated at the 50 mg/kg doses; assay type: functional; outline: as §1
Mus musculus [19] = assay: Body weight difference the relation of the test animal to control animal weight was calculated at the 240 mg/kg doses; assay type: functional; outline: as §1
P388 [20] = assay: Compound was tested for antitumor activity against P388 lymphocytic leukemia at the dose 60 mg/kg; assay type: functional, Mus musculus; outline: as §1
P388 [21] = assay: Compound was tested for antitumor activity against P388 lymphocytic leukemia at the dose 240 mg/kg; assay type: functional, Mus musculus; outline: as §1
Mus musculus [22] = assay: Body weight difference the relation of the test animal to control animal weight was calculated at the 60 mg/kg doses; assay type: functional; outline: as §1
Mus musculus [23] = assay: Body weight difference the relation of the test animal to control animal weight was calculated at the 120 mg/kg doses; assay type: functional; outline: as §1
P388 [24] = assay: Compound was tested for antitumor activity against P388 lymphocytic leukemia at the dose 120 mg/kg; assay type: functional, Mus musculus; outline: as §1
Mus musculus [25] = assay: Tumor cell population at the end of treatment relative to its size at the beginning of the treatment was calculated at the 100 mg/kg doses; assay type: functional; outline: as §1
P388 [26] = assay: Compound was tested for antitumor activity against P388 lymphocytic leukemia at the dose 100 mg/kg; assay type: functional, Mus musculus; outline: as §1
Mus musculus [27] = assay: Tumor cell population at the end of treatment relative to its size at the beginning of the treatment was calculated at the 240 mg/kg doses; assay type: functional; outline: as §1
Mus musculus [28] = assay: Tumor cell population at the end of treatment relative to its size at the beginning of the treatment was calculated at the 480 mg/kg doses; assay type: functional; outline: as §1
Mus musculus [29] = assay: Body weight difference the relation of the test animal to control animal weight was calculated at the 480 mg/kg doses; assay type: functional; outline: as §1
Mus musculus [30] = assay: Tumor cell population at the end of treatment relative to its size at the beginning of the treatment was calculated at the 120 mg/kg doses; assay type: functional; outline: as §1
Mus musculus [31] = assay: Tumor cell population at the end of treatment relative to its size at the beginning of the treatment was calculated at the 60 mg/kg doses; assay type: functional; outline: as §1
P388 [32] = assay: Compound was tested for antitumor activity against P388 lymphocytic leukemia at the dose 480 mg/kg; assay type: functional, Mus musculus; outline: as §1
P388 [33] = assay: Compound was tested for antitumor activity against P388 lymphocytic leukemia at the dose 200 mg/kg; assay type: functional, Mus musculus; outline: as §1
Mus musculus [34] = assay: Body weight difference the relation of the test animal to control animal weight was calculated at the 400 mg/kg doses; assay type: functional; outline: as §1
P388 [35] = assay: Compound was tested for antitumor activity against P388 lymphocytic leukemia at the dose 400 mg/kg; assay type: functional, Mus musculus; outline: as §1
Mus musculus [36] = assay: Body weight difference the relation of the test animal to control animal weight was calculated at the 200 mg/kg doses; assay type: functional; outline: as §1
Mus musculus [37] = assay: Tumor cell population at the end of treatment relative to its size at the beginning of the treatment was calculated at the 30 mg/kgd oses; assay type: functional; conditions: dose 30 mg/kg; outline: as §1
P388 [38] = assay: Compound was tested for antitumor activity against P388 lymphocytic leukemia at the dose 30 mg/kg; assay type: functional, Mus musculus; outline: as §1
Mus musculus [39] = assay: Tumor cell population at the end of treatment relative to its size at the beginning of the treatment was calculated at the 150 mg/kg doses; assay type: functional; conditions: dose 15 mg/kg; in the assay text read “15 mg/kg doses” for “150 mg/kg doses”; outline: as §1

Structure (SMILES): Cc1c(COC(=O)NC(C)C)c(COC(=O)NC(C)C)c(-c2ccccc2)n1C
K' [1]: 1.68 abs/time

Structure (SMILES): CNC(=O)OCC1=C(COC(=O)NC)[C@@H](c2ccccc2)N(C)[C@H]1c1ccccc1
T/C (P388 [9]): 154%
BDW (Mus musculus [10]): -4.3 g
KE (Mus musculus [11]): 0
KE (Mus musculus [12]): -1.16
BDW (Mus musculus [13]): -1.4 g
BDW (Mus musculus [14]): -0.1 g
KE (Mus musculus [15]): 1.06
T/C (P388 [16]): 136%
T/C (P388 [17]): 116%
BDW (Mus musculus [18]): -1.7 g

Structure (SMILES): CC(C)NC(=O)OCC1=C(COC(=O)NC(C)C)C(c2ccc(F)cc2)N(C)C1 (configuration not stated)
BDW (Mus musculus [19]): -2.7 g
T/C (P388 [20]): 112%
T/C (P388 [21]): 137%
BDW (Mus musculus [22]): -0.2 g
BDW (Mus musculus [23]): -2.7 g
T/C (P388 [24]): 131%

Structure (SMILES): CC(C)NC(=O)OCC1=C(COC(=O)NC(C)C)[C@@H](c2ccccc2)N(C)[C@H]1c1ccccc1
KE (Mus musculus [25]): 3.06
T/C (P388 [26]): 189%
T/C (P388 [9]): 145%
BDW (Mus musculus [10]): -3 g
KE (Mus musculus [11]): 0.16
KE (Mus musculus [12]): -0.9
BDW (Mus musculus [13]): -1.2 g
BDW (Mus musculus [14]): 0 g
KE (Mus musculus [15]): 0.53
T/C (P388 [16]): 139%
T/C (P388 [17]): 120%
BDW (Mus musculus [18]): -2.3 g

Structure (SMILES): CC(C)NC(=O)OCC1=C(COC(=O)NC(C)C)C(c2ccccc2)N(C)C1 (configuration not stated)
KE (Mus musculus [25]): 5.18
T/C (P388 [26]): 225%
T/C (P388 [9]): 145%
BDW (Mus musculus [10]): -2.2 g
KE (Mus musculus [11]): 0
KE (Mus musculus [12]): 0.84
BDW (Mus musculus [13]): -0.9 g
BDW (Mus musculus [14]): 0 g
KE (Mus musculus [15]): 0.53
T/C (P388 [16]): 136%
T/C (P388 [17]): 121%
BDW (Mus musculus [18]): -2 g

Structure (SMILES): COc1ccc(C2C(COC(=O)NC(C)C)=C(COC(=O)NC(C)C)CN2C)cc1 (configuration not stated)
T/C (P388 [20]): 158%
BDW (Mus musculus [23]; 120 mg/kg): -1.9 g and -1.2 g
T/C (P388 [24]): 110%

Structure (SMILES): CC(C)NC(=O)OCC1=C(COC(=O)NC(C)C)C(c2ccc(Cl)c(Cl)c2)N(C)C1 (configuration not stated)
BDW (Mus musculus [19]): -2.5 g
T/C (P388 [20]): 110%
T/C (P388 [21]): 119%
BDW (Mus musculus [22]): -1.3 g
BDW (Mus musculus [23]): -1.6 g
T/C (P388 [24]): 117%

Structure (SMILES): CC(C)NC(=O)OCC1=C(COC(=O)NC(C)C)C(C)(C)N(C)C1c1ccccc1 (configuration not stated)
T/C (P388 [26]): 113%
T/C (P388 [9]): 108%
BDW (Mus musculus [10]): -0.3 g
T/C (P388 [33]): 108%
BDW (Mus musculus [34]): -2.3 g
T/C (P388 [35]): 107%
BDW (Mus musculus [18]): 0.5 g
BDW (Mus musculus [36]): -0.1 g

Now from value to compound, other results behind:

K' [1]: 0.449 abs/time
Structure (SMILES): COc1ccc2c(c1)CCn1cc(COC(=O)NC(C)C)c(COC(=O)NC(C)C)c1-2
BDW (Mus musculus [2]): -3.1 g
KE (Mus musculus [3]): -0.04
T/C (P388 [4]): 175%
BDW (Mus musculus [5]): -2.6 g
KE (Mus musculus [6]): 0.16
T/C (P388 [7]): 125%
BDW (Mus musculus [8]): -3 g

K' [1]: 0.00605 abs/time
Structure (SMILES): CC(C)NC(=O)OCc1cn(C)c(-c2ccc(Cl)c(Cl)c2)c1COC(=O)NC(C)C
KE (Mus musculus [27]): 2.43
BDW (Mus musculus [19]): -2.7 g
T/C (P388 [20]): 117%
KE (Mus musculus [28]): 3.4
BDW (Mus musculus [29]): -3.6 g
KE (Mus musculus [30]): -0.39
KE (Mus musculus [31]): -1.15
T/C (P388 [21]): 160%
T/C (P388 [32]): 169%
BDW (Mus musculus [22]): -0.8 g
BDW (Mus musculus [23]): -1.6 g
T/C (P388 [24]): 133%

K' [1]: 0.0516 abs/time
Structure (SMILES): CC(C)NC(=O)OCc1cn(C)c(-c2ccc(F)cc2)c1COC(=O)NC(C)C
BDW (Mus musculus [2]): -2.2 g
KE (Mus musculus [3]): 0.04
KE (Mus musculus [37]): 0.21
T/C (P388 [38]): 188%
T/C (P388 [7]): 145%
BDW (Mus musculus [22]): -2.7 g
BDW (Mus musculus [8]): -0.4 g

K' [1]: 0.231 abs/time
Structure (SMILES): COc1ccc(-c2c(COC(=O)NC(C)C)c(COC(=O)NC(C)C)cn2C)cc1
BDW (Mus musculus [2]): 0.4 g
KE (Mus musculus [37]): -0.08
T/C (P388 [38]): 117%
T/C (P388 [20]): 164%
KE (Mus musculus [31]): 0.1
T/C (P388 [7]): 123%
BDW (Mus musculus [22]): -0.8 g
KE (Mus musculus [39]): -0.06
BDW (Mus musculus [8]): 0 g

K' [1]: 0.0935 abs/time
Structure (SMILES): CC(C)NC(=O)OCc1cn(C)c(-c2ccccc2)c1COC(=O)NC(C)C
BDW (Mus musculus [2]): -2.3 g
KE (Mus musculus [3]): -0.04
KE (Mus musculus [37]): -0.15
T/C (P388 [4]): 127%
T/C (P388 [38]): 100%
BDW (Mus musculus [5]): 0.1 g
KE (Mus musculus [6]): -0.04
T/C (P388 [7]): 148%
BDW (Mus musculus [22]): -4 g
BDW (Mus musculus [23]): -4.6 g
BDW (Mus musculus [8]): -0.1 g

K' [1]: 0.00154 abs/time
Structure (SMILES): CC(C)NC(=O)OCc1cn2c(c1COC(=O)NC(C)C)-c1cc(Cl)c(Cl)cc1CC2
KE (Mus musculus [27]): 0.1
BDW (Mus musculus [19]): -2.3 g
T/C (P388 [20]): 86%
KE (Mus musculus [28]): 5.05
BDW (Mus musculus [29]): -3.2 g
KE (Mus musculus [30]): -0.68
KE (Mus musculus [31]): -1.54
T/C (P388 [21]): 137%
T/C (P388 [32]): 185%
BDW (Mus musculus [22]): -0.4 g
BDW (Mus musculus [23]): -2.2 g
T/C (P388 [24]): 130%
